Here are results for ten compounds from ChEMBL document CHEMBL4725285, “Amides as bioisosteres of triazole-based geranylgeranyl diphosphate synthase inhibitors” (Bioorg Med Chem, 2020).

Assay [1] concerns the target T1, Geranylgeranyl pyrophosphate synthase (Homo sapiens, UniProt O95749).
T1 sequence (O95749 whole entry): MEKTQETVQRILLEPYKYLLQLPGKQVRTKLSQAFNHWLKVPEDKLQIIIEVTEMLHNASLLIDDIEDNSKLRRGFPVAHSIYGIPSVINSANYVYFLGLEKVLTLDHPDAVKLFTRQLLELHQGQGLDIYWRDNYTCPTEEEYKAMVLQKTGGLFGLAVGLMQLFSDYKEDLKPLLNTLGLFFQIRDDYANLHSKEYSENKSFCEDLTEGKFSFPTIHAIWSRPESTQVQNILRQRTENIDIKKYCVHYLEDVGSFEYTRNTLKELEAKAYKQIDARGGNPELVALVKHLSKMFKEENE
As to the kind of experiment: Inhibition of recombinant GGDPS (unknown origin) using [14C] IPP and FPP as substrate preincubated for 10 mins followed by substrate addition and measured after 30 min by liquid scintillation counting method. A digest of the protocol:
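Recombinant GGDPS used, run by a previously described method. Each compound tested in duplicate at multiple concentrations across three independent experiments. IC50 derived from concentration-response curves.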

For assay [2], the target named is T2, Geranylgeranyl pyrophosphate synthase (Homo sapiens) (UniProt O95749).
T2 sequence (whole entry): T1 sequence (O95749 whole entry)
The assay is described as follows: Inhibition of GGDPS in human RPMI-8226 cells assessed as lowest effective concentration required to show unmodified Rap1a band after 48 hrs by immunoblot analysis. It counts as cell-based. The essentials: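 RPMI-8226 myeloma cells exposed to drugs for 48 hrs, with lovastatin as positive control. Lysate protein quantified by BCA. Equal amounts run on SDS-PAGE, blotted to PVDF, and probed for H-Ras, Rap1a (antibody recognises only unmodified protein) and β-tubulin as loading control. Detection by HRP secondary antibodies and ECL.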

For another assay, the species on record is Homo sapiens. The assay is described as follows: Selectivity ratio of IC50 for FDPS (unknown origin) to IC50 for GGDPS (unknown origin).
In assay [3] the target is T2, Geranylgeranyl pyrophosphate synthase (Homo sapiens). The assay is described as follows: Inhibition of GGDPS in human RPMI-8226 cells assessed as lowest effective concentration required for increase in intracellular lambda chain level after 48 hrs by ELISA. In kind it is cell-based.
Assay [4] deals with T3, Farnesyl pyrophosphate synthase (Homo sapiens, UniProt P14324).
T3 sequence (P14324 whole entry): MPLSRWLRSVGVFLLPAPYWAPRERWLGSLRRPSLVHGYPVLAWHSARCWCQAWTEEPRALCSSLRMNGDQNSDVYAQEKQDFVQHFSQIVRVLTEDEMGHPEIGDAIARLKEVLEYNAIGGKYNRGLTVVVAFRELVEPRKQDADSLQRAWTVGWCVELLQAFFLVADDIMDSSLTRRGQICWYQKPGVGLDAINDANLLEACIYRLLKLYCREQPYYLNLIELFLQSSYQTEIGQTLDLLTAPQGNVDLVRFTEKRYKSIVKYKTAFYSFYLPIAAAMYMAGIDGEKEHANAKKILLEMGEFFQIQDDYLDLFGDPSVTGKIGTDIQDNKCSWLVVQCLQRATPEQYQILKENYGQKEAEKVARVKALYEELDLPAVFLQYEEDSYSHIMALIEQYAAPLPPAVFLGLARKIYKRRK
The assay is described as follows: Inhibition of recombinant FDPS (unknown origin) using [14C] IPP and GPP as substrate preincubated for 10 mins followed by substrate addition and measured after 30 min by liquid scintillation counting method.

The species named for assay [5] is Rattus norvegicus. As to the kind of experiment: Inhibition of recombinant rat GGtase-1 expressed in Escherichia coli using dansyl-GCVLS and geranylgeranyl pyrophosphate as substrate at 100 uM after 2 hrs by fluorescence microplate reader analysis relative to control. The essentials:
(§1)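 Recombinant FTase and GGTase I assayed with dansyl-GCVLS and dansyl-GCVLL peptides by a modified Temple et al. method. Fluorescence change followed over time on a microplate reader. Duplicates at multiple concentrations, up to 100 μM, in three independent experiments. IC50 taken from concentration-response curves.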

The species entered for assay [6] is Rattus norvegicus. The assay is described as follows: Inhibition of recombinant rat FTase expressed in Escherichia coli using dansyl-GCVLS peptide and farnesyl pyrophosphate as substrate at 100 uM after 1 hr by fluorescence microplate reader analysis relative to control. The essentials: as §1
For assay [7], the species on record is Rattus norvegicus. The assay is described as follows: Inhibition of recombinant rat GGtase-1 expressed in Escherichia coli using dansyl-GCVLS and geranylgeranyl pyrophosphate as substrate after 2 hrs by fluorescence microplate reader analysis. The essentials: as §1

The source made the active and inactive calls. The calls are words filed in the database; no cut-off is given here. Some results are limits rather than exact numbers.

For orientation: IC50 means the concentration that inhibits the measured activity by half. Regarding `CC(C)=CCCC(=O)NCCC(P(=O)(O)O)P(=O)(O)O`, the results for the IC50 in assay [1] and in assay [4] were 14.4 µM and 44.4 µM, respectively. For the same compound, the LED in assay [2] and in assay [3] was 50 µM in each case. The Ratio IC50 in the assay listed under Homo sapiens was determined as 3.1.

By inhibition is commonly meant the change of the read-out against control, counted positive when it falls. For the compound `CC(C)=CCC[C@@H](C)CC(=O)NCCC(P(=O)(O)O)P(=O)(O)O`, the IC50 in assay [1] worked out at 3.4 µM; in assay [4] it was 48.5 µM. The LED in assay [2] and in assay [3] was 5 µM throughout. For the same compound, in the assay listed under Homo sapiens, the Ratio IC50 is 14.3. Besides, the inhibition entry in the assay filed under Rattus norvegicus [5] and in the assay listed under Rattus norvegicus [6] was “inactive” throughout.

On to `CC(C)=CCC/C(C)=C\C(=O)NCCC(P(=O)(O)O)P(=O)(O)O`, for which the LED in assay [2] and in assay [3] was 50 µM throughout. Further, the inhibition in the assay filed under Rattus norvegicus [6] was less than 30%.

`CC(C)=CCC/C(C)=C/C(=O)NCCC(P(=O)(O)O)P(=O)(O)O` (mixture of isomers): the LED in assay [2] and in assay [3] was 10 µM throughout.

Consider `CC(C)=CCC/C(C)=C\CCn1cc(CC(P(=O)(O)O)P(=O)(O)O)nn1`, for which the LED in assay [2] and in assay [3] was 0.03 µM each time. In addition, the Ratio IC50 in the assay filed under Homo sapiens stood at 445. Besides, the IC50 in assay [4] turned out to be 33.3 µM.

`CC(C)=CCC/C(C)=C\CCC(=O)NCCC(P(=O)(O)O)P(=O)(O)O`: the values for the IC50 in assay [1] and in assay [4] were 1.1 µM and 31.7 µM, respectively. Also, the LED in assay [2] and in assay [3] was 0.5 µM in each case. Further, the Ratio IC50 in the assay listed under Homo sapiens is 28.8. Further, the inhibition entry in the assay filed under Rattus norvegicus [5] and in the assay listed under Rattus norvegicus [6] was “inactive” throughout.

As for `CC(C)=CCC[C@H](C)CC(=O)NCCC(P(=O)(O)O)P(=O)(O)O`, the IC50 was 5.4 µM in assay [1] and 27.8 µM in assay [4]. Further, the LED in assay [2] and in assay [3] was 50 µM each time. Also, the Ratio IC50 in the assay filed under Homo sapiens was determined as 5.1. Moreover, the inhibition entry in the assay listed under Rattus norvegicus [5] and in the assay listed under Rattus norvegicus [6] was “inactive” in each case.

On to `CC(C)=CCC/C(C)=C\CC(=O)NCCC(P(=O)(O)O)P(=O)(O)O`, for which the figures for the IC50 in assay [1] and in assay [4] were 3.7 µM and 7.8 µM, respectively. Besides, the LED in assay [2] and in assay [3] was 5 µM in each case. Moreover, in the assay filed under Homo sapiens, the Ratio IC50 turned out to be 2.1. For the same compound, the inhibition entry in the assay filed under Rattus norvegicus [5] and in the assay filed under Rattus norvegicus [6] was “inactive” in each case.

As to `CC(C)=CCC/C(C)=C/CCC(=O)NCCC(P(=O)(O)O)P(=O)(O)O`, the IC50 in assay [1] was 0.8 µM; in assay [4] it was 14.3 µM. For the same compound, the LED in assay [2] and in assay [3] was 1 µM in each case. Besides, the Ratio IC50 in the assay filed under Homo sapiens worked out at 17.9. The inhibition result in the assay filed under Rattus norvegicus [5] and in the assay listed under Rattus norvegicus [6] was “inactive” each time.

Regarding `CC(C)=CCC/C(C)=C/C(=O)NCCC(P(=O)(O)O)P(=O)(O)O`, the inhibition entry in the assay listed under Rattus norvegicus [7] was “inactive”. In addition, the LED in assay [2] and in assay [3] was 5 µM each time.
